Experimental data from ChEMBL document CHEMBL3588831, “Synthesis and in Vivo Evaluation of [123I]Melanin-Targeted Agents” (J Med Chem, 2015).

system: not listed separately; assay: Retention time of the compound by HPLC method; type: physicochemical; settings: not given

Row | Retention_time [min] | Compound
1 | 16.6 | O=C(c1ccc2c(n1)NCCC2)N1CCN(Cc2ccc([123I])cc2)CC1

system: not listed separately; assay: Drug distribution in eyes of C57BL/6J mouse bearing mouse B16F0 cells at 18 to 20 MBq, iv measured over 72 hrs by SPECT imaging study; type: ADME, organism-based, Eye; settings: in vivo
Outline: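 Female C57BL/6J mice (5–6 weeks) were inoculated s.c. on the left flank with 3 × 10^5 B16F0 cells in PBS and used after 11 days, with tumors 2–12 mm. Each received 18–20 MBq in 100 μL by lateral tail vein (n = 3 per tracer). Planar SPECT was done under isoflurane at 10–60 min, 3, 6, 24, 48 and 72 h. ROI pixel values were decay-corrected.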

Row | Drug uptake | Compound
2 | Active | O=C(c1ccc2c(n1)NCCC2)N1CCN(Cc2ccc([123I])cc2)CC1

system: Mus musculus; assay: Biodistribution in tumor of C57BL/6J mouse bearing mouse B16F0 cells at 0.37 to 1.85 MBq, iv after 24 hrs by gamma counting method; type: ADME, organism-based; settings: in vivo
Outline: (§1)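 Female C57BL/6J mice (5−6 weeks), s.c. inoculated on left flank with 3 × 10^5 B16F0 cells in Ca2+/Mg2+-free PBS, used 11 days later (tumors 2−12 mm). Radiotracer given via tail vein in 100 μL (~0.37 MBq for 1−24 h, 1.85 MBq for 48 h). Organs dissected, weighed, γ-counted, decay corrected. Expressed as % ID/g against injected-dose dilutions. Mean ± SEM, n = 5.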

Row | Drug uptake [% ID/g] | Compound
3 | 12.9 | O=C(c1ccc2c(n1)NCCC2)N1CCN(Cc2ccc([123I])cc2)CC1

system: Mus musculus; assay: Biodistribution in eyes of C57BL/6J mouse bearing mouse B16F0 cells at 0.37 to 1.85 MBq, iv after 3 hrs by gamma counting method; type: ADME, organism-based, Eye; settings: in vivo; outline: as §1

Row | Drug uptake [% ID/g] | Compound
4 | 56.4 | O=C(c1ccc2c(n1)NCCC2)N1CCN(Cc2ccc([123I])cc2)CC1

system: Mus musculus; assay: Biodistribution in eyes of C57BL/6J mouse bearing mouse B16F0 cells at 0.37 to 1.85 MBq, iv after 6 hrs by gamma counting method; type: ADME, organism-based, Eye; settings: in vivo; outline: as §1

Row | Drug uptake [% ID/g] | Compound
5 | 52.8 | O=C(c1ccc2c(n1)NCCC2)N1CCN(Cc2ccc([123I])cc2)CC1

system: Mus musculus; assay: Biodistribution in eyes of C57BL/6J mouse bearing mouse B16F0 cells at 0.37 to 1.85 MBq, iv after 48 hrs by gamma counting method; type: ADME, organism-based, Eye; settings: in vivo; outline: as §1

Row | Drug uptake [% ID/g] | Compound
6 | 19 | O=C(c1ccc2c(n1)NCCC2)N1CCN(Cc2ccc([123I])cc2)CC1

system: Mus musculus; assay: Biodistribution in large gastrointestinal tract of C57BL/6J mouse bearing mouse B16F0 cells at 0.37 to 1.85 MBq, iv after 24 hrs by gamma counting method; type: ADME, organism-based, Large intestine; settings: in vivo; outline: as §1

Row | Drug uptake [% ID/g] | Compound
7 | 1.7 | O=C(c1ccc2c(n1)NCCC2)N1CCN(Cc2ccc([123I])cc2)CC1

system: Mus musculus; assay: Biodistribution in large gastrointestinal tract of C57BL/6J mouse bearing mouse B16F0 cells at 0.37 to 1.85 MBq, iv after 48 hrs by gamma counting method; type: ADME, organism-based; settings: in vivo; outline: as §1

Row | Drug uptake [% ID/g] | Compound
8 | 0.2 | O=C(c1ccc2c(n1)NCCC2)N1CCN(Cc2ccc([123I])cc2)CC1

system: Mus musculus; assay: Biodistribution in small gastrointestinal tract of C57BL/6J mouse bearing mouse B16F0 cells at 0.37 to 1.85 MBq, iv after 6 hrs by gamma counting method; type: ADME, organism-based, Small intestine; settings: in vivo; outline: as §1

Row | Drug uptake [% ID/g] | Compound
9 | 11.5 | O=C(c1ccc2c(n1)NCCC2)N1CCN(Cc2ccc([123I])cc2)CC1

system: Mus musculus; assay: Biodistribution in small gastrointestinal tract of C57BL/6J mouse bearing mouse B16F0 cells at 0.37 to 1.85 MBq, iv after 16 hrs by gamma counting method; type: ADME, organism-based, Small intestine; settings: in vivo; outline: as §1

Row | Drug uptake [% ID/g] | Compound
10 | 1.4 | O=C(c1ccc2c(n1)NCCC2)N1CCN(Cc2ccc([123I])cc2)CC1

system: Mus musculus; assay: Biodistribution in small gastrointestinal tract of C57BL/6J mouse bearing mouse B16F0 cells at 0.37 to 1.85 MBq, iv after 24 hrs by gamma counting method; type: ADME, organism-based, Small intestine; settings: in vivo; outline: as §1

Row | Drug uptake [% ID/g] | Compound
11 | 0.8 | O=C(c1ccc2c(n1)NCCC2)N1CCN(Cc2ccc([123I])cc2)CC1

system: Mus musculus; assay: Biodistribution in small gastrointestinal tract of C57BL/6J mouse bearing mouse B16F0 cells at 0.37 to 1.85 MBq, iv after 48 hrs by gamma counting method; type: ADME, organism-based; settings: in vivo; outline: as §1

Row | Drug uptake [% ID/g] | Compound
12 | 0.1 | O=C(c1ccc2c(n1)NCCC2)N1CCN(Cc2ccc([123I])cc2)CC1

system: Mus musculus; assay: Biodistribution in thyroid gland of C57BL/6J mouse bearing mouse B16F0 cells at 0.37 to 1.85 MBq, iv after 3 hrs by gamma counting method; type: ADME, organism-based; settings: in vivo; outline: as §1

Row | Drug uptake [% ID/g] | Compound
13 | 2.7 | O=C(c1ccc2c(n1)NCCC2)N1CCN(Cc2ccc([123I])cc2)CC1

system: Mus musculus; assay: Biodistribution in thyroid gland of C57BL/6J mouse bearing mouse B16F0 cells at 0.37 to 1.85 MBq, iv after 6 hrs by gamma counting method; type: ADME, organism-based; settings: in vivo; outline: as §1

Row | Drug uptake [% ID/g] | Compound
14 | 2.7 | O=C(c1ccc2c(n1)NCCC2)N1CCN(Cc2ccc([123I])cc2)CC1

system: Mus musculus; assay: Biodistribution in thyroid gland of C57BL/6J mouse bearing mouse B16F0 cells at 0.37 to 1.85 MBq, iv after 16 hrs by gamma counting method; type: ADME, organism-based; settings: in vivo; outline: as §1

Row | Drug uptake [% ID/g] | Compound
15 | 2.5 | O=C(c1ccc2c(n1)NCCC2)N1CCN(Cc2ccc([123I])cc2)CC1

system: Spleen; assay: Biodistribution in spleen of C57BL/6J mouse bearing mouse B16F0 cells at 0.37 to 1.85 MBq, iv after 1 hr by gamma counting method; type: ADME, organism-based; settings: in vivo; outline: as §1

Row | Drug uptake [% ID/g] | Compound
16 | 3.5 | O=C(c1ccc2c(n1)NCCC2)N1CCN(Cc2ccc([123I])cc2)CC1

system: Liver; assay: Biodistribution in liver of C57BL/6J mouse bearing mouse B16F0 cells at 0.37 to 1.85 MBq, iv after 16 hrs by gamma counting method; type: ADME, organism-based; settings: in vivo; outline: as §1

Row | Drug uptake [% ID/g] | Compound
17 | 0.9 | O=C(c1ccc2c(n1)NCCC2)N1CCN(Cc2ccc([123I])cc2)CC1

system: Kidney; assay: Biodistribution in kidney of C57BL/6J mouse bearing mouse B16F0 cells at 0.37 to 1.85 MBq, iv after 1 hr by gamma counting method; type: ADME, organism-based; settings: in vivo; outline: as §1

Row | Drug uptake [% ID/g] | Compound
18 | 15.6 | O=C(c1ccc2c(n1)NCCC2)N1CCN(Cc2ccc([123I])cc2)CC1

system: Kidney; assay: Biodistribution in kidney of C57BL/6J mouse bearing mouse B16F0 cells at 0.37 to 1.85 MBq, iv after 3 hrs by gamma counting method; type: ADME, organism-based; settings: in vivo; outline: as §1

Row | Drug uptake [% ID/g] | Compound
19 | 9 | O=C(c1ccc2c(n1)NCCC2)N1CCN(Cc2ccc([123I])cc2)CC1

system: Kidney; assay: Biodistribution in kidney of C57BL/6J mouse bearing mouse B16F0 cells at 0.37 to 1.85 MBq, iv after 16 hrs by gamma counting method; type: ADME, organism-based; settings: in vivo; outline: as §1

Row | Drug uptake [% ID/g] | Compound
20 | 1.2 | O=C(c1ccc2c(n1)NCCC2)N1CCN(Cc2ccc([123I])cc2)CC1

system: Kidney; assay: Biodistribution in kidney of C57BL/6J mouse bearing mouse B16F0 cells at 0.37 to 1.85 MBq, iv after 24 hrs by gamma counting method; type: ADME, organism-based; settings: in vivo; outline: as §1

Row | Drug uptake [% ID/g] | Compound
21 | 1 | O=C(c1ccc2c(n1)NCCC2)N1CCN(Cc2ccc([123I])cc2)CC1

system: Kidney; assay: Biodistribution in kidney of C57BL/6J mouse bearing mouse B16F0 cells at 0.37 to 1.85 MBq, iv after 48 hrs by gamma counting method; type: ADME, organism-based; settings: in vivo; outline: as §1

Row | Drug uptake [% ID/g] | Compound
22 | 0.4 | O=C(c1ccc2c(n1)NCCC2)N1CCN(Cc2ccc([123I])cc2)CC1

system: not listed separately; assay: Ratio of AUC in tumor to skin of C57BL/6J mouse bearing mouse B16F0 cells at 0.37 to 1.85 MBq, iv by gamma counting method; type: ADME, organism-based; settings: in vivo
Outline: (§2)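 Biodistribution in B16F0-bearing C57BL/6J mice given i.v. tail-vein tracer (~0.37 MBq for 1–24 h, 1.85 MBq for 48 h). Sacrifice at 1, 3, 6, 16, 24 and 48 h, then organs dissected, weighed and γ-counted as decay-corrected % ID/g. Tumor AUC divided by each organ AUC; mean of ratios ± SEM, n = 5.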

Row | Ratio | Compound
23 | 40.9 | O=C(c1ccc2c(n1)NCCC2)N1CCN(Cc2ccc([123I])cc2)CC1

system: not listed separately; assay: Ratio of AUC in tumor to bone of C57BL/6J mouse bearing mouse B16F0 cells at 0.37 to 1.85 MBq, iv by gamma counting method; type: ADME, organism-based; settings: in vivo; outline: as §2

Row | Ratio | Compound
24 | 65.5 | O=C(c1ccc2c(n1)NCCC2)N1CCN(Cc2ccc([123I])cc2)CC1

system: not listed separately; assay: Ratio of AUC in tumor to gastrointestinal tract of C57BL/6J mouse bearing mouse B16F0 cells at 0.37 to 1.85 MBq, iv by gamma counting method; type: ADME, organism-based; settings: in vivo; outline: as §2

Row | Ratio | Compound
25 | 1.8 | O=C(c1ccc2c(n1)NCCC2)N1CCN(Cc2ccc([123I])cc2)CC1

system: not listed separately; assay: Stability in eyes of C57BL/6J mouse bearing mouse B16F0 cells assessed as intact parent compound level at 0.37 to 1.85 MBq, iv after 3 hrs by radio-HPLC and radio-TLC method; type: ADME, organism-based, Eye; settings: in the assay text read “20 MBq” for “0.37 to 1.85 MBq”, read-out: Stability
Outline: (§3)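 Tumor-bearing C57BL/6J mice were sampled 3 and 24 h after i.v. tracer. Tissue was sonicated in CH3CN/water (3:2) with cold iodo standard and KI, then centrifuged. Urine was diluted and spiked; plasma was spiked, with CH3CN precipitation for TLC. Intact fraction came from silica radio-TLC (spot matching standard Rf) and radio-HPLC with precolumn/C18 column switching.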

Row | remaining at 3 h [%] | Compound
26 | 60 | O=C(c1ccc2c(n1)NCCC2)N1CCN(Cc2ccc([123I])cc2)CC1

system: not listed separately; assay: Stability in eyes of C57BL/6J mouse bearing mouse B16F0 cells assessed as intact parent compound level at 0.37 to 1.85 MBq, iv after 24 hrs by radio-HPLC and radio-TLC method; type: ADME, organism-based, Eye; settings: in the assay text read “20 MBq” for “0.37 to 1.85 MBq”, read-out: Stability; outline: as §3

Row | remaining at 24 h [%] | Compound
27 | 35 | O=C(c1ccc2c(n1)NCCC2)N1CCN(Cc2ccc([123I])cc2)CC1

system: Plasma; assay: Stability in plasma of C57BL/6J mouse bearing mouse B16F0 cells assessed as drug degradation at 0.37 to 1.85 MBq, iv after 24 hrs by radio-HPLC and radio-TLC method; type: ADME, organism-based; settings: in vivo, in the assay text read “20 MBq” for “0.37 to 1.85 MBq”; outline: as §3

Row | Stability | Compound
28 | Unstable | O=C(c1ccc2c(n1)NCCC2)N1CCN(Cc2ccc([123I])cc2)CC1
